Measured values as given in ChEMBL document CHEMBL1134326, “C-16 artemisinin derivatives and their antimalarial and cytotoxic activities: syntheses of artemisinin monomers, dimers, trimers, and tetramers by nucleophilic additions to artemisitene” (J Med Chem, 2001).
pEC50, pIC50: −log10 of the molar value.

Legend:
Plasmodium falciparum = assay: Antimalarial activity against Plasmodium falciparum; type: functional, organism-based
Method in brief: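 P. falciparum K1 (multidrug-resistant), asexual erythrocytic stage kept in continuous in vitro culture; microculture radioisotope method after Desjardins. EC50 is the concentration giving 50% reduction in parasite growth, measured as [3H]hypoxanthine uptake. Artemisinin and dihydroartemisinin served as standards.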

BC [1] = assay: Cytotoxicity against BC cells.; type: functional, cell-based; details: Homo sapiens
Method in brief: (§1)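 Colorimetric cytotoxicity assay after Skehan on KB, BC and vero cell lines. Maximum concentration tested 130 µM. Ellipticine was the positive control. IC50 is reported in µM.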

Vero = assay: Cytotoxicity against vero cells.; type: functional, cell-based; details: Chlorocebus sabaeus; method in brief: as §1
[2] = Cytotoxicity against KB cells.; type: functional, cell-based; details: Homo sapiens; method in brief: as §1
[3] = Therapeutic index(TI) as IC50 of vero cells to that of EC50; type: cell-based, Cricetulus griseus; details: chinese hamster, read-out: Ti
BC [4] = assay: Cytotoxicity against BC cells; type: functional, cell-based; details: Homo sapiens; method in brief: as §1
KB = assay: Cytotoxicity against KB cells; type: functional, cell-based; details: Homo sapiens; method in brief: as §1
[5] = Therapeutic index (TI) determined as IC50 of vero cells to that of EC50; type: cell-based; details: plasmodium falciparum, read-out: TI

Row | Structure (SMILES) | pEC50 (Plasmodium falciparum) | pIC50 (BC [1]) | pIC50 (Vero) | pIC50 [2] | selectivity ratio [3] | IA (BC [4]) | IA (KB) | selectivity ratio [5]
1 | CCCCCCC1(CC2C(=O)OC3OC4(C)CCC5C(C)CCC2C35OO4)C(=O)OC2OC3(C)CCC4C(C)CCC1C24OO3 (stereo not given) | 8.30 | 5.89 | 5.60 | 5.40 | 5 |  |  | 
2 | CCC[C@H]1C(=O)O[C@@H]2O[C@]3(C)CC[C@H]4[C@H](C)CC[C@@H]1[C@@]24OO3 | 8.20 |  | < 3.89 |  |  | Cytotoxic | Cytotoxic | > 2.1
